# Columns and labels:
# [1] = Equilibrium aqueous solubility of the compound at pH 2.1 after 4 hrs; assay type: physicochemical; conditions: aqueous medium
# [2] = biological target: T1, Adenosine receptor A1 (Homo sapiens, UniProt P30542); assay: Displacement of [3H]-DPCPX from human adenosine A1 receptor expressed in HEK293 cell membranes measured after 90 mins
# T1 sequence (P30542 whole entry): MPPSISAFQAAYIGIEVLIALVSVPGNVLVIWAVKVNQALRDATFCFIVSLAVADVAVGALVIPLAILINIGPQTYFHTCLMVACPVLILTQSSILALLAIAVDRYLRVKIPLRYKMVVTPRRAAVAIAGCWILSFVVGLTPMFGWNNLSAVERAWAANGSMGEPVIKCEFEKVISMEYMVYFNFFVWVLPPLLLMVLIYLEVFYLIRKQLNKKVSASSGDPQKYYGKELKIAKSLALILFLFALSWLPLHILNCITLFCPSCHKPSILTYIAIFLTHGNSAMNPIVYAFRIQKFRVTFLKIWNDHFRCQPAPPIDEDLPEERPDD
# In short: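 Competition binding on membranes from HEK-293 cells overexpressing human A1, A2A, A2B or A3, washed with ADA. Radioligands: [3H]-DPCPX 1 nM (A1), [3H]ZM241385 1 nM (A2A), [3H]-MRS-1754 1.6 nM (A2B), [3H]-HEMADO 2 nM (A3). Buffer was 50 mM Tris with EDTA and ADA; MgCl2 10 mM for A2A/A3; A2B at pH 6.5 with 5 mM MgCl2. Incubation 90 min at room temperature, then filtration. Nonspecific binding defined by NECA 100 μM. Ki values: mean of two experiments, triplicate points.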
# [3] = Equilibrium aqueous solubility of the compound at pH 4 after 4 hrs; assay type: physicochemical; conditions: aqueous medium
# [4] = AUC (0 to t) in Wistar rat at 10 mg/kg administered via oral gavage by LC/MS/MS analysis; assay type: ADME, organism-based; conditions: in vivo
# In short: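 Male Wistar rats (230 ± 15 g), fasted overnight with water available, given a single oral suspension in 1% Tween 80 and 0.5% NaCMC (1 mg/mL, 10 mL/kg). Serial blood sampling (n=3/time point) at 0.25–24 h into K2EDTA. Plasma proteins precipitated with acetonitrile, then LC/MS/MS. AUC0-t by non-compartmental analysis of individual animals.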
# [5] = Clearance in Wistar rat at 3 mg/kg, iv by LC/MS/MS analysis; assay type: ADME, organism-based; conditions: in vivo
# In short: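 Male Wistar rats (230 ± 15 g), fasted overnight, given 3 mg/kg IV via tail vein as a solution (0.6 mg/mL, 5 mL/kg) in NMP-based vehicles with acetate buffer pH 4.2. Serial plasma sampling (K2EDTA) from 0.008 to 24 h. Acetonitrile precipitation, then LC/MS/MS. Non-compartmental analysis per animal; mean of n=4.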
# [6] = test system: Liver; assay: Metabolic stability in human liver microsomes assessed as metabolic rate at 1 uM preincubated for 5 mins followed by addition of NADPH measured after 3 to 30 mins by LC-MS/MS analysis; assay type: ADME, microsome
# [7] = biological target: T2, hERG (KCNH2) (Homo sapiens, UniProt Q12809); assay: Inhibition of [3H]-astemizole binding to human ERG at 30 uM after 2 hrs by liquid scintillation counting method relative to control; conditions: probe [3H]-astemizole
# T2 sequence (Q12809 whole entry): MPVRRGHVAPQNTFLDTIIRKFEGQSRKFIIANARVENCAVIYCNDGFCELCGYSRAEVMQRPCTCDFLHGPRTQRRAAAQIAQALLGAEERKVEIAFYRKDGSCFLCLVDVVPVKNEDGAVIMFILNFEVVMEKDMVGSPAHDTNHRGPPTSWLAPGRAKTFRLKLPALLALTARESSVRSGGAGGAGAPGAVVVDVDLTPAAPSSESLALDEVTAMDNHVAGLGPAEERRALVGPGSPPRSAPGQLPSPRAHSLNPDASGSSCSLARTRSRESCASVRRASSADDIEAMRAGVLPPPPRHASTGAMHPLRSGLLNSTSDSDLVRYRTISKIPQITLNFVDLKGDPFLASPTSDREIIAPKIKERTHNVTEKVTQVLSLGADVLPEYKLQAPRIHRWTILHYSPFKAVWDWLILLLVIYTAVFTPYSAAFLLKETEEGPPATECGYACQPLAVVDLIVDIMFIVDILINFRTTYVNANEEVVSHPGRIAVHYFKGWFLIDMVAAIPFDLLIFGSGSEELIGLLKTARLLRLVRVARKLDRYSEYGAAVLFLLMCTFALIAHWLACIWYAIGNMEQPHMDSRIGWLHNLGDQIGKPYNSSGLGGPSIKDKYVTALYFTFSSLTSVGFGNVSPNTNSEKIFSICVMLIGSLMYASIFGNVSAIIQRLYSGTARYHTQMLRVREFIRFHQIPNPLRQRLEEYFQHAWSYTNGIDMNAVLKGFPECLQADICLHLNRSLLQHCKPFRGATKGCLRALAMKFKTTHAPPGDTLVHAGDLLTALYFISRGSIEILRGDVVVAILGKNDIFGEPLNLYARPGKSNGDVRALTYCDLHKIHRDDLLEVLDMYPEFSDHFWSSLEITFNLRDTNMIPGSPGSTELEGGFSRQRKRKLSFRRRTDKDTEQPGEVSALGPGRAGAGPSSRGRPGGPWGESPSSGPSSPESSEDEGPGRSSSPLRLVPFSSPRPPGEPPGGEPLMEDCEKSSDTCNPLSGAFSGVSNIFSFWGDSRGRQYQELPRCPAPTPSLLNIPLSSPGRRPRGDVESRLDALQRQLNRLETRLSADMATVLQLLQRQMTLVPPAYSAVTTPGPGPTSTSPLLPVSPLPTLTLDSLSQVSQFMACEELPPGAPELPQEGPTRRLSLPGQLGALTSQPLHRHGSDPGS
# [8] = Tmax in Wistar rat at 10 mg/kg administered via oral gavage by LC/MS/MS analysis; assay type: ADME, organism-based; conditions: in vivo
# In short: (§1)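 Fasted male Wistar rats given 10 mg/kg PO as a suspension in 1% Tween 80, 0.5% w/v NaCMC. Serial plasma sampling (K2EDTA) at 0.25–24 h, acetonitrile precipitation, LC/MS/MS. Non-compartmental analysis per animal; bioavailability calculated against the 3 mg/kg IV group; mean of n=4.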
# [9] = Oral bioavailability in Wistar rat at 10 mg/kg administered via gavage by LC/MS/MS analysis; assay type: ADME, organism-based; conditions: in vivo; in short: as §1
# [10] = test system: Liver; assay: Metabolic stability in rat liver microsomes assessed as metabolic rate at 1 uM preincubated for 5 mins followed by addition of NADPH measured after 3 to 30 mins by LC-MS/MS analysis; assay type: ADME, microsome
# [11] = AUC (0 to t) in Wistar rat at 3 mg/kg, iv by LC/MS/MS analysis; assay type: ADME, organism-based; conditions: in vivo
# In short: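 Overnight-fasted male Wistar rats received a 3 mg/kg tail-vein solution (0.6 mg/mL, 5 mL/kg). Vehicle was 10% NMP with PEG300, Cremophor EL and/or HPβ-CD in 0.1 M acetate buffer, pH 4.2; co-solvents varied by compound. Serial K2EDTA blood samples (n=3/time point) taken 0.008–24 h. Plasma measured by LC/MS/MS; non-compartmental AUC0-t per animal.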
# [12] = biological target: Cytochrome P450 2C9 (Homo sapiens, UniProt P11712); assay: Inhibition of CYP2C9 in human liver microsomes at 5 to 25 uM using diclofenac as substrate preincubated for 5 mins with substrate followed by NADPH addition measured after 10 mins by LC-MS/MS analysis; assay type: ADME; conditions: microsomes, 10 min, 25 µM
# Cytochrome P450 2C9, sequence (P11712 whole entry): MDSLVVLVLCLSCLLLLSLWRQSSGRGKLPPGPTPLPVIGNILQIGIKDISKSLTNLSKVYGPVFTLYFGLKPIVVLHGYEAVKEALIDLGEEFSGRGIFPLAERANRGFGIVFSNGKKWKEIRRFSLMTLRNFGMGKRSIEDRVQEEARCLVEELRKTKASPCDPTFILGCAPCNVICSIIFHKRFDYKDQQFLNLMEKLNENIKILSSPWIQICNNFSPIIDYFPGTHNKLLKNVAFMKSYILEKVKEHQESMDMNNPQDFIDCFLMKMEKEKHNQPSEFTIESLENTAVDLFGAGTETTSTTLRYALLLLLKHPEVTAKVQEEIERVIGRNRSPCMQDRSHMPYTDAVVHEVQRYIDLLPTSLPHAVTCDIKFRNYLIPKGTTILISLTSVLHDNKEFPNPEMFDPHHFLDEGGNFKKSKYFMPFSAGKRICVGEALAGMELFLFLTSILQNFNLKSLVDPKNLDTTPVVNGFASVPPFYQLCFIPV
# [13] = biological target: T3, Adenosine receptor A3 (Homo sapiens, UniProt P0DMS8); assay: Displacement of [3H]-HEMADO from human adenosine A3 receptor expressed in HEK293 cell membranes measured after 90 mins
# T3 sequence (P0DMS8 whole entry): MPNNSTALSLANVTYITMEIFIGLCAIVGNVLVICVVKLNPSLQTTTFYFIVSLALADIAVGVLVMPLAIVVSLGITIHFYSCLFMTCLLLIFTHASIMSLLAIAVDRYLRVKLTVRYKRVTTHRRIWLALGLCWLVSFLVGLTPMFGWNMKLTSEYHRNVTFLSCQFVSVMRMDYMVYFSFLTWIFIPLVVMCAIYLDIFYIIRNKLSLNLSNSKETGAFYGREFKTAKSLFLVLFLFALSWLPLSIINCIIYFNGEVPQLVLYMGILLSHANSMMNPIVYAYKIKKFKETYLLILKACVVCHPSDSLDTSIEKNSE
# [14] = biological target: Cytochrome P450 2C19 (Homo sapiens, UniProt P33261); assay: Inhibition of CYP2C19 in human liver microsomes at 5 to 25 uM using (S)mephenytoin as substrate preincubated for 5 mins with substrate followed by NADPH addition measured after 40 mins by LC-MS/MS analysis; assay type: ADME; conditions: microsomes, 40 min, 25 µM
# Cytochrome P450 2C19, sequence (P33261 whole entry): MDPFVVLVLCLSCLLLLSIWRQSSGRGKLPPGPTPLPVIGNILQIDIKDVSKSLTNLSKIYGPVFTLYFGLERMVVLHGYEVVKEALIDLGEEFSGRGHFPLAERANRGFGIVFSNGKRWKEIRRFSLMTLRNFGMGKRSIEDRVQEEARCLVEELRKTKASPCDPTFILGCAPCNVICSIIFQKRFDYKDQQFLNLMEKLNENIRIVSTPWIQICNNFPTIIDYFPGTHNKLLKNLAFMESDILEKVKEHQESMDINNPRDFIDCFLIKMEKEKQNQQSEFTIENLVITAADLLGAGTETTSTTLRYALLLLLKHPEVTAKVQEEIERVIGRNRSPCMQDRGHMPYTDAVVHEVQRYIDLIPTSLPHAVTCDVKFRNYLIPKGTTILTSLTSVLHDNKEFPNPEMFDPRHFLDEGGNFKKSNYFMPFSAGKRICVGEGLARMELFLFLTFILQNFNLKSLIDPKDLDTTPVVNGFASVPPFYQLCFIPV
# [15] = biological target: Cytochrome P450 2D6 (Homo sapiens, UniProt P10635); assay: Inhibition of CYP2D6 in human liver microsomes at 5 to 25 uM using dextromethorphan as substrate preincubated for 5 mins with substrate followed by NADPH addition measured after 10 mins by LC-MS/MS analysis; assay type: ADME; conditions: microsomes, 10 min, 25 µM
# Cytochrome P450 2D6, sequence (P10635 whole entry): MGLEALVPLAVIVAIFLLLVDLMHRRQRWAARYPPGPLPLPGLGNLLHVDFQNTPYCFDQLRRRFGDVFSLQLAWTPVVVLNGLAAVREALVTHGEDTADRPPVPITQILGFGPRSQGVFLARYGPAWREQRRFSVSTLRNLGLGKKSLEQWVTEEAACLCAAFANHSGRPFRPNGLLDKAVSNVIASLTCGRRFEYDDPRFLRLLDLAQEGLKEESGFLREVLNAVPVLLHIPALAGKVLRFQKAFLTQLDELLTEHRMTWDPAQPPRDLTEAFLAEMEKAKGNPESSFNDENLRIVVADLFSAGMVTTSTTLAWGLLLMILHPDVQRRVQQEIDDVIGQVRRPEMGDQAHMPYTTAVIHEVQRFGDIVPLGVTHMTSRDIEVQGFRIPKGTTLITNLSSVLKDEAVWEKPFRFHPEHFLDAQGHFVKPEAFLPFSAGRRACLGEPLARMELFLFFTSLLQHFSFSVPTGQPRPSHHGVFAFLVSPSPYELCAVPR
# [16] = biological target: T2, hERG (KCNH2); assay: Inhibition of [3H]-astemizole binding to human ERG at 10 uM after 2 hrs by liquid scintillation counting method relative to control; conditions: probe [3H]-astemizole
# [17] = biological target: T4, Adenosine receptor A3 (Homo sapiens) (UniProt P0DMS8); assay: Displacement of [3H]-HEMADO from human adenosine A3 receptor expressed in HEK293 cell membranes at 1 uM measured after 90 mins relative to control
# T4 sequence (whole entry): T3 sequence (P0DMS8 whole entry)
# [18] = biological target: T5, Adenosine receptor A1 (Homo sapiens) (UniProt P30542); assay: Displacement of [3H]-DPCPX from human adenosine A1 receptor expressed in HEK293 cell membranes at 1 uM measured after 90 mins relative to control
# T5 sequence (whole entry): T1 sequence (P30542 whole entry)
SMILES,solubility thermodynamic at 4 h [1] [µM],Ki [2] [nM],solubility thermodynamic at 4 h [3] [µM],AUC(0-t) [4] [µM·h],clearance [5] [mL/min/kg],Drug metabolism [6] [nmol/min/mg],"inhibition at 2 h, 30 µM [7] [%]",Tmax [8] [min],bioavailability [9] [%],Drug metabolism [10] [nmol/min/mg],AUC(0-t) [11] [µM·h],inhibition (INH) [12],Ki [13] [nM],inhibition (INH) [14],inhibition (INH) [15],"inhibition at 2 h, 10 µM [16] [%]",inhibition [17] [%],inhibition [18] [%]
COc1ccc(N2CCOCC2)c2sc(NC(=O)C3(C)CCC(C)(O)CC3)nc12 (stereo not given),139,2900,111,7.8,32,< 0.04,26,30,63,< 0.04,3.7,–,–,–,–,–,–,–
COc1ccc(N2CCOCC2)c2sc(NC(=O)C(C)(C)Oc3ccc(F)cc3)nc12,< 6,5000,< 6,1.5,15,0.02,–,30,6,0.04,7.6,Not Active,5000,Not Active,Not Active,< 5,11,16
COc1ccc(N2CCOCC2)c2sc(NC(=O)C(C)(C)Oc3ccc(F)c(F)c3)nc12,< 6,1100,< 6,6.2,10.2,0.07,–,30,17,0.09,10.7,Not Active,500,Not Active,Not Active,< 5,28,38
COc1cnc(N2CCOCC2)c2sc(NC(=O)C(C)(C)Oc3ccc(F)cc3)nc12,< 6,500,< 6,12,6.6,< 0.04,< 10,165,21.7,< 0.04,16.4,Not Active,400,Not Active,Not Active,< 10,46,46
CCN(CC)C1CCC(C)(C(=O)Nc2nc3c(OC)ccc(N4CCOCC4)c3s2)CC1 (stereo not given),1840,1200,1810,5.5,37.2,0.03,18,37.8,61,0.01,2.7,–,–,–,–,13,–,–
